Experimental data gathered from unrelated publications.
ACSL4: Long-chain-fatty-acid--CoA ligase 4 (ACSL4, Homo sapiens, UniProt O60488)
RIOK3: Serine/threonine-protein kinase RIO3 (RIOK3, Homo sapiens, UniProt O14730)
DAPK1: Death-associated protein kinase 1 (DAPK1, Homo sapiens, UniProt P53355)

COC(=O)/C=C/c1ccc(OCCN(C)C(=O)c2ccccc2)cc1 — ΔTm (ACSL4; thermal stability; DSF; 5 µM): 5.3 °C
CCCCC(=O)Nc1ccc(-c2ccc3ncn(CCC)c(=O)c3c2)cn1 — remaining binding (Dual specificity protein kinase TTK (TTK, Homo sapiens, UniProt P33981); binding; competition with immobilised ligand; 0.5 µM): 64%
COc1cccc2c(N3CCC(CCP(=O)(O)O)CC3)ncnc12 — residence time (Ectonucleotide pyrophosphatase/phosphodiesterase family member 1 (Enpp1, Mus musculus, UniProt P06802); binding; SPR): 9 min
C#Cc1cc(-c2cc(Nc3nc(N[C@@H](C)c4ccc(F)cn4)ncc3Cl)n[nH]2)ccc1C=O — inhibition (Non-receptor tyrosine-protein kinase TNK1 (TNK1, Homo sapiens, UniProt Q13470); enzyme activity; inhibitor; 0.2 µM): 74.8%
C[C@]1(O)CCCN(c2nc(Nc3ccc(S(=O)(=O)N[C@H]4CC[C@H](CN5CCN(c6ccc(C7CCC(=O)NC7=O)cc6F)CC5)CC4)cc3Cl)ncc2C(F)(F)F)C1 (stereo partly shown) — remaining binding (RIOK3; binding; competition with immobilised ligand; 1 µM): 52%
COc1ccc(CC2SC(=O)NC2=O)cc1 (stereo not shown) — inhibition (ACSL4; enzyme activity; inhibitor; 10 µM): 13%
C1=C/COCc2cc(ccc2OCCN2CCCC2)Nc2nccc(n2)-c2cccc(c2)COC/1 — remaining binding (DAPK1; binding; 0.1 µM): 64%
Cc1cc(S(=O)(=O)N[C@H]2CC[C@H](CN3CCN(c4ccc(C5CCC(=O)NC5=O)cc4F)CC3)CC2)ccc1Nc1ncc(C(F)(F)F)c(N2CCC[C@](C)(O)C2)n1 (stereo partly shown) — remaining binding (RIOK3; binding; competition with immobilised ligand; 1 µM): 58%
COc1ccc2oc(-c3ccc4nc(N)oc4c3)c/c(=N\c3ccccc3NC(=O)CCN)c2c1 — remaining binding (DAPK1; binding; 1 µM): 104%
C[C@]1(O)CCCN(c2nc(Nc3ccc(S(=O)(=O)N[C@H]4CC[C@H](CN5CCN(c6ccc(C7CCC(=O)NC7=O)cc6F)CC5)CC4)cc3F)ncc2C(F)(F)F)C1 (stereo partly shown) — remaining binding (RIOK3; binding; competition with immobilised ligand; 1 µM): 100%
Cc1cc(F)cc2c(CCC(=O)N[C@@H]3C(=O)NC[C@H]3O)c(-c3ccc(F)cc3)[nH]c12 — inhibition (3',5'-cyclic-AMP phosphodiesterase 4D (PDE4D, Homo sapiens, UniProt Q08499); enzyme activity; inhibitor; 10 µM): 17%
CNS(=O)(=O)c1ccc(Nc2ncc(C(F)(F)F)c(N3CCC[C@](C)(O)C3)n2)c(C)c1 — remaining binding (RIOK3; binding; competition with immobilised ligand; 1 µM): 99%
CCN1/C(=C/C(C)=O)Sc2ccc(F)cc21 — inhibition (5-hydroxytryptamine receptor 1B (HTR1B, Homo sapiens, UniProt P28222); ligand displacement; radioligand; 10 µM): 1.73%
